From ChEMBL document CHEMBL1770136, “A class of novel N-isoquinoline-3-carbonyl-L-amino acid benzylesters: synthesis, anti-tumor evaluation and 3D QSAR analysis” (Eur J Med Chem, 2011)

Key:
[1] = system: HL-60; assay: Antiproliferative activity against human HL60 cells after 48 hrs by MTT assay; format: functional, cell-based; conditions: HL-60, 48 h
Procedure, shortened: (§1)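 MTT assay in 96-well cultures; HL-60 or HeLa cells at 1×10^4/ml in RPMI-1640 with 10% FCS, penicillin and streptomycin, 37 °C, 5% CO2. After 24 h, medium renewed with compound (final 1 mM to 1 nM) for 48 h, then renewed again for 4 h. Residue dissolved in DMSO, absorbance read; inhibition = (C−T)/C, IC50 computed.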

[2] = system: HeLa; assay: Antiproliferative activity against human HeLa cells after 48 hrs by MTT assay; format: functional, cell-based; procedure, shortened: as §1
[3] = system: CCRF S-180; assay: Antitumor activity against mouse S180 cells xenografted in ICR mouse assessed as tumor growth inhibition at 100 umol/kg/day, ip qd for 7 days measured 24 hrs after last dose relative to control; format: functional; conditions: CCRF S-180, ip
Procedure, shortened: (§2)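 Male ICR mice, 10–12 weeks old. S180 cells from serially passaged ascites; 1×10^7 viable cells in 0.2 ml saline injected subcutaneously at right oxter. Dosing began 24 h later, 10 per group. Daily i.p. dose of 100 µmol/kg in 0.2 ml saline for 7 days; saline and i.p. cytarabine as controls. Tumors excised and weighed 24 h after last dose; inhibition calculated versus saline group.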

[4] = Apparent permeability from apical to basolateral side of human Caco2 cells up to 120 mins by HPLC analysis; format: ADME, cell-based; conditions: Caco-2
Procedure, shortened: (§3)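 Caco-2 monolayers on polycarbonate transwell filters, TEER about 700 Ω cm², rechecked after each test. Compounds in HBSS at final 4 mM on the donor side, 37 °C. Receiver side sampled at 30, 60, 90 and 120 min and measured by HPLC. Papp = dQ/dt·1/(A·C0), area 1 cm²; n = 4.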

[5] = Apparent permeability from basolateral to apical side of human Caco2 cells up to 120 mins by HPLC analysis; format: ADME, cell-based; conditions: Caco-2; procedure, shortened: as §3
[6] = system: CCRF S-180; assay: Antitumor activity against mouse S180 cells xenografted in ICR mouse assessed as decrease of tumor weight at 1 umol/kg, po qd for 7 days measured 24 hrs after last dose; format: functional
Procedure, shortened: (§4)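 S180 solid tumors started as 1×10^7 ascites-derived cells s.c. in male ICR mice, 10–12 weeks old. From 24 h, oral doses of 1, 10 or 100 µmol/kg/day in 0.2 ml saline for 7 days; oral saline negative control, i.p. cytarabine 100 µmol/kg positive control. Tumors weighed 24 h after last dose; n = 12 per table footnote.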

[7] = system: CCRF S-180; assay: Antitumor activity against mouse S180 cells xenografted in ICR mouse assessed as decrease of tumor weight at 10 umol/kg, po qd for 7 days measured 24 hrs after last dose; format: functional; procedure, shortened: as §4
[8] = system: CCRF S-180; assay: Antitumor activity against mouse S180 cells xenografted in ICR mouse assessed as decrease of tumor weight at 100 umol/kg, po qd for 7 days measured 24 hrs after last dose; format: functional; procedure, shortened: as §4
[9] = system: Mus musculus; assay: Neurotoxicity in ICR mouse assessed as neurotoxic behavior at 15 to 540 mg/kg, po after 7 days; format: toxicity, organism-based; set-up: dose 15-540 mg/kg, route oral; conditions: in vivo, 168 h
Procedure, shortened: (§5)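 Healthy mice were given the compound orally at 15, 90 and 540 mg/kg and observed for 7 days for neurotoxic signs (tremor, twitch, jumping, tetanus, supination) and for deaths. Organs were examined by necropsy on day 7.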

[10] = system: Mus musculus; assay: Acute toxicity in ICR mouse assessed as changes in organs at 15 to 540 mg/kg, po after 7 days by necropsy analysis; format: organism-based; set-up: dose 15-540 mg/kg, route oral; conditions: in vivo, 168 h; procedure, shortened: as §5
[11] = Acute toxicity in po dosed ICR mouse assessed as changes in organs after 7 days by necropsy analysis; format: organism-based; conditions: in vivo; procedure, shortened: as §5
[12] = Acute toxicity in ICR mouse assessed as mouse survival at 540 mg/kg, po; format: organism-based; set-up: dose 540 mg/kg, route oral; conditions: in vivo, read-out: Activity; procedure, shortened: as §5
[13] = system: CCRF S-180; assay: Antitumor activity against mouse S180 cells xenografted in ICR mouse assessed as decrease of tumor weight at 100 umol/kg, ip qd for 7 days measured 24 hrs after last dose; format: functional; procedure, shortened: as §2

SMILES	IC50 [1] [nM]	IC50 [2] [nM]	inhibition in vivo at 100 µmol/kg [3] [%]	further results
O=C(O)c1cc2ccccc2cn1	949	1320	11.5	Papp A→B at 2 h [4]: 9.47 ×10⁻⁶ cm/s; Papp B→A at 2 h [5]: 9.28 ×10⁻⁶ cm/s
C[C@H](NC(=O)c1cc2ccccc2cn1)C(=O)OCc1ccccc1	84.8	154	40.6	
CC(C)[C@H](NC(=O)c1cc2ccccc2cn1)C(=O)OCc1ccccc1	78.9	118	29.7	
CC[C@@H](C)[C@H](NC(=O)c1cc2ccccc2cn1)C(=O)OCc1ccccc1	96.3	185	20.9	
O=C(N[C@@H](Cc1c[nH]c2ccccc12)C(=O)OCc1ccccc1)c1cc2ccccc2cn1	66.1	396	36.9	
O=C(N[C@@H](CO)C(=O)OCc1ccccc1)c1cc2ccccc2cn1	70.4	135	40.4	
O=C(N[C@@H](Cc1ccc(O)cc1)C(=O)OCc1ccccc1)c1cc2ccccc2cn1	99.9	508	28	
O=C(OCc1ccccc1)[C@@H]1CCCN1C(=O)c1cc2ccccc2cn1	53.4	87.7	44.5	Activity [6]: 1.661 g; Activity [7]: 1.243 g; Activity [8]: 1.021 g
NC(=O)CC[C@H](NC(=O)c1cc2ccccc2cn1)C(=O)OCc1ccccc1	44.5	181	11.9	
O=C(N[C@@H](Cc1c[nH]cn1)C(=O)OCc1ccccc1)c1cc2ccccc2cn1	87.6	263	24.3	
NCCCC[C@H](NC(=O)c1cc2ccccc2cn1)C(=O)OCc1ccccc1	68.2	196	17.1	
O=C(C[C@H](NC(=O)c1cc2ccccc2cn1)C(=O)OCc1ccccc1)OCc1ccccc1	74	411	37.5	
O=C(CC[C@H](NC(=O)c1cc2ccccc2cn1)C(=O)OCc1ccccc1)OCc1ccccc1	83.6	214	25.2	
O=C(N[C@@H](Cc1ccccc1)C(=O)OCc1ccccc1)c1cc2ccccc2cn1	91.8	151	30.1	
C[C@H](O)[C@H](NC(=O)c1cc2ccccc2cn1)C(=O)OCc1ccccc1	62.2	98.7	54.4	Activity [6]: 1.315 g; Activity [7]: 1.184 g; Activity [8]: 0.802 g; Papp A→B at 2 h [4]: 18.6 ×10⁻⁶ cm/s; Papp B→A at 2 h [5]: 7.05 ×10⁻⁶ cm/s; Activity [9]: Non-toxic; Activity [10]: Non-toxic; LD50 at 168 h [11]: > 540 mg/kg; survival [12]: 100%
CSCC[C@H](NC(=O)c1cc2ccccc2cn1)C(=O)OCc1ccccc1	44.9	309	39.6	
O=C(CNC(=O)c1cc2ccccc2cn1)OCc1ccccc1	57.4	195	16.1	
CC(C)C[C@H](NC(=O)c1cc2ccccc2cn1)C(=O)OCc1ccccc1	72.8	111	47.1	Activity [6]: 1.298 g; Activity [7]: 1.011 g; Activity [8]: 0.938 g; Papp A→B at 2 h [4]: 17.2 ×10⁻⁶ cm/s; Papp B→A at 2 h [5]: 7.12 ×10⁻⁶ cm/s; Activity [9]: Non-toxic; Activity [10]: Non-toxic; LD50 at 168 h [11]: > 540 mg/kg; survival [12]: 100%
NC(=O)C[C@H](NC(=O)c1cc2ccccc2cn1)C(=O)OCc1ccccc1	86.9	216	36.7	
Nc1ccn([C@@H]2O[C@H](CO)[C@@H](O)[C@@H]2O)c(=O)n1 [CYTARABINE]			54.8	Activity [13]: 0.814 g
